Data set [1] is described as follows: Octanol water partition coefficient was determined at pH 7.4. The format is physicochemical.
A further data set concerns the target Cytochrome P450 3A4 (Homo sapiens, UniProt P08684). Briefly: Inhibition of human liver microsome Cytochrome P3A4. The format is microsomes. In short, it runs like this: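 CYP3A4 inhibition was measured by a published fluorometric method using BFC as the substrate.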

Each structure is given as a SMILES string.

These results are taken from ChEMBL document CHEMBL1149232, “An aminomethylpyrimidine DPP-IV inhibitor with improved properties” (Bioorg Med Chem Lett, 2004).

Cytochrome P450 3A4, sequence (P08684 whole entry): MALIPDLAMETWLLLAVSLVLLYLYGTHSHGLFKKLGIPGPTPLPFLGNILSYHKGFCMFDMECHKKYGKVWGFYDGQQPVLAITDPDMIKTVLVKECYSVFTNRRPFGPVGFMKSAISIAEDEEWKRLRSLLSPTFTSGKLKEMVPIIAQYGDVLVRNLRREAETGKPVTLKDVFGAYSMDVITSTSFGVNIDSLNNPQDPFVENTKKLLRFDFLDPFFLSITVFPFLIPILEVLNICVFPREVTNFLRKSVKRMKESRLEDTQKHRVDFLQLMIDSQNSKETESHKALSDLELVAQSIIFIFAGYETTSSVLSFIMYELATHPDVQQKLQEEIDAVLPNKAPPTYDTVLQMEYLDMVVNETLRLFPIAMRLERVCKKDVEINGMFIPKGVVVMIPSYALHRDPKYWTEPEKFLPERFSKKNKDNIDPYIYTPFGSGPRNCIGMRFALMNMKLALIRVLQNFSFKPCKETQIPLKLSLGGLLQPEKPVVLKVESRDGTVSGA

In the case of `COc1nc(N)c(CN)c(-c2ccc(Cl)cc2Cl)n1`, in data set [1], the logD was determined as 1.6.
Compound `Cc1nc(N)c(CN)c(-c2ccc(Cl)cc2Cl)n1` returned a logD in data set [1] of 1.4.
In data set [1], `NCc1c(N)nc(N)nc1-c1ccc(Cl)cc1Cl` showed a log distribution coefficient (logD) of 0.4.
The compound `NCc1c(N)nc(-c2ccccc2)nc1-c1ccc(Cl)cc1Cl` returned a half-maximal inhibitory concentration (IC50) at Cytochrome P450 3A4 of 5.4 µM. Moreover, in data set [1], the logD is 3.
